Reference: ChEMBL document CHEMBL3045005, “Synthesis and biological evaluation of new analogues of the active fungal metabolites N-(2-methyl-3-oxodecanoyl)-2-pyrroline and N-(2-methyl-3-oxodec-8-enoyl)-2-pyrroline (II)” (2000)
Calls of active or inactive are those of the source. No cut-off for these calls is given here.

Assays:
Colletotrichum coccodes [1] = assay: Fungicidal activity against Colletotrichum coccodes CCM 327 assessed as inhibition of radial mycelial growth at 2.5 ug/mL after 4 days; type: functional; details: CCM 327, 96 h, read-out: GI
How it was run: (§1)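 Benomyl added to PDA at 2.5 µg/mL; acetone-only PDA plates served as controls. Plates were inoculated with spores from seven-day-old PDA cultures of each fungus and incubated at 28 °C for 4 days. Radial mycelial growth was measured and % inhibition was calculated against control-plate growth. Three independent determinations; means ± SD; ANOVA with LSD test.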

Aspergillus parasiticus [2] = assay: Fungicidal activity against Aspergillus parasiticus CECT 2681 assessed as inhibition of radial mycelial growth at 2.5 ug/mL after 4 days; type: functional; details: CECT 2681, 96 h, read-out: GI; how it was run: as §1
Verticillium dahliae [3] = assay: Fungicidal activity against Verticillium dahliae CCM 269 assessed as inhibition of radial mycelial growth at 2.5 ug/mL after 6 days; type: functional; details: CCM 269, 144 h, read-out: GI
How it was run: as §1, with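 “cultures” for “cultures of each fungus”, “6” for “4”, “relative to control plates.” for “against control-plate growth.”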

Alternaria alternata [4] = assay: Fungicidal activity against Alternaria tenuis CECT 2662 assessed as inhibition of radial mycelial growth at 2.5 ug/mL after 4 days; type: functional; details: CECT 2662, 96 h, read-out: GI; how it was run: as §1
[5] = tested on: Fusarium oxysporum f. sp. gladioli; assay: Fungicidal activity against Fusarium oxysporum f. sp. gladioli CCM 233 assessed as inhibition of radial mycelial growth at 2.5 ug/mL after 4 days; type: functional; details: CCM 233, 96 h, read-out: GI; how it was run: as §1
Penicillium italicum [6] = assay: Fungicidal activity against Penicillium italicum CECT 2294 assessed as inhibition of radial mycelial growth at 2.5 ug/mL after 4 days; type: functional; details: CECT 2294, 96 h, read-out: GI; how it was run: as §1
[7] = tested on: Phytophthora citrophthora; assay: Fungicidal activity against Phytophthora citrophthora assessed as inhibition of radial mycelial growth at 2.5 ug/mL after 4 days; type: functional; details: 96 h, read-out: GI; how it was run: as §1
Geotrichum candidum [8] = assay: Fungicidal activity against Galactomyces geotrichum CCM 245 assessed as inhibition of radial mycelial growth at 2.5 ug/mL after 4 days; type: functional; details: CCM 245, 96 h, read-out: GI; how it was run: as §1
Trichothecium roseum [9] = assay: Fungicidal activity against Trichothecium roseum CECT 2410 assessed as inhibition of radial mycelial growth at 2.5 ug/mL after 4 days; type: functional; details: CECT 2410, 96 h, read-out: GI; how it was run: as §1
[10] = tested on: Colletotrichum gloeosporioides; assay: Fungicidal activity against Colletotrichum gloeosporioides CECT 2859 assessed as inhibition of radial mycelial growth at 2.5 ug/mL after 4 days; type: functional; details: CECT 2859, 96 h, read-out: GI; how it was run: as §1
Trichoderma viride [11] = assay: Fungicidal activity against Hypocrea rufa CECT 2423 assessed as inhibition of radial mycelial growth at 2.5 ug/mL after 4 days; type: functional; details: CECT 2423, 96 h, read-out: GI; how it was run: as §1
Fusarium culmorum [12] = assay: Fungicidal activity against Fusarium culmorum CCM 172 assessed as inhibition of radial mycelial growth at 2.5 ug/mL after 4 days; type: functional; details: CCM 172, 96 h, read-out: GI; how it was run: as §1
[13] = tested on: Fusarium oxysporum f. sp. niveum; assay: Fungicidal activity against Fusarium oxysporum f. sp. niveum CCM 259 assessed as inhibition of radial mycelial growth at 2.5 ug/mL after 4 days; type: functional; details: CCM 259, 96 h, read-out: GI; how it was run: as §1
Geotrichum candidum [14] = assay: Fungicidal activity against Galactomyces geotrichum CCM 245 assessed as inhibition of radial mycelial growth at 100 ug/mL after 4 days; type: functional; details: CCM 245, 96 h, read-out: GI
How it was run: (§2)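 Compounds in acetone incorporated into PDA at 100 µg/mL. Acetone-only plates were the negative control, and benomyl at 2.5 µg/mL was the positive control. Plates were inoculated with spores from 7-day-old PDA cultures and incubated at 28 °C for 4 days (6 days for R. necatrix and V. dahliae). Radial mycelial growth was measured and % inhibition calculated against the control. Triplicate determinations, mean ± SD, ANOVA/LSD.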

[15] = tested on: Fusarium oxysporum f. sp. gladioli; assay: Fungicidal activity against Fusarium oxysporum f. sp. gladioli CCM 233 assessed as inhibition of radial mycelial growth at 100 ug/mL after 4 days; type: functional; details: CCM 233, 96 h, read-out: GI; how it was run: as §2
[16] = tested on: Fusarium oxysporum f. sp. niveum; assay: Fungicidal activity against Fusarium oxysporum f. sp. niveum CCM 259 assessed as inhibition of radial mycelial growth at 100 ug/mL after 4 days; type: functional; details: CCM 259, 96 h, read-out: GI; how it was run: as §2
Verticillium dahliae [17] = assay: Fungicidal activity against Verticillium dahliae CCM 269 assessed as inhibition of radial mycelial growth at 100 ug/mL after 6 days; type: functional; details: CCM 269, 144 h, read-out: GI; how it was run: as §2
Fusarium culmorum [18] = assay: Fungicidal activity against Fusarium culmorum CCM 172 assessed as inhibition of radial mycelial growth at 100 ug/mL after 4 days; type: functional; details: CCM 172, 96 h, read-out: GI; how it was run: as §2
Aspergillus parasiticus [19] = assay: Fungicidal activity against Aspergillus parasiticus CECT 2681 assessed as inhibition of radial mycelial growth at 100 ug/mL after 4 days; type: functional; details: CECT 2681, 96 h, read-out: GI; how it was run: as §2
Alternaria alternata [20] = assay: Fungicidal activity against Alternaria tenuis CECT 2662 assessed as inhibition of radial mycelial growth at 100 ug/mL after 4 days; type: functional; details: CECT 2662, 96 h, read-out: GI; how it was run: as §2
Oncopeltus fasciatus [21] = assay: Insecticidal activity against Oncopeltus fasciatus third-instar nymphs reared on diet based on sunflower seeds assessed as insect mortality at 5 to 10 ug/cm2 relative to untreated control; type: functional, organism-based
[22] = tested on: Colletotrichum gloeosporioides; assay: Fungicidal activity against Colletotrichum gloeosporioides CECT 2859 assessed as inhibition of radial mycelial growth at 100 ug/mL after 4 days; type: functional; details: CECT 2859, 96 h, read-out: GI; how it was run: as §2
Trichothecium roseum [23] = assay: Fungicidal activity against Trichothecium roseum CECT 2410 assessed as inhibition of radial mycelial growth at 100 ug/mL after 4 days; type: functional; details: CECT 2410, 96 h, read-out: GI; how it was run: as §2
Penicillium italicum [24] = assay: Fungicidal activity against Penicillium italicum CECT 2294 assessed as inhibition of radial mycelial growth at 100 ug/mL after 4 days; type: functional; details: CECT 2294, 96 h, read-out: GI; how it was run: as §2
Trichoderma viride [25] = assay: Fungicidal activity against Hypocrea rufa CECT 2423 assessed as inhibition of radial mycelial growth at 100 ug/mL after 4 days; type: functional; details: CECT 2423, 96 h, read-out: GI; how it was run: as §2
Colletotrichum coccodes [26] = assay: Fungicidal activity against Colletotrichum coccodes CCM 327 assessed as inhibition of radial mycelial growth at 100 ug/mL after 4 days; type: functional; details: CCM 327, 96 h, read-out: GI; how it was run: as §2
Oncopeltus fasciatus [27] = assay: Insecticidal activity against Oncopeltus fasciatus third-instar nymphs reared on diet based on sunflower seeds assessed as insect mortality at 10 ug/cm2 relative to untreated control; type: functional

Structure (SMILES)	inhibition of growth at 100 µg/mL (Geotrichum candidum [14]) [%]	inhibition of growth at 100 µg/mL [15] [%]	inhibition of growth at 100 µg/mL [16] [%]	inhibition of growth at 100 µg/mL (Verticillium dahliae [17]) [%]	inhibition of growth at 100 µg/mL (Fusarium culmorum [18]) [%]	inhibition of growth at 100 µg/mL (Aspergillus parasiticus [19]) [%]	inhibition of growth at 100 µg/mL (Alternaria alternata [20]) [%]	Activity (Oncopeltus fasciatus [21])	inhibition of growth at 100 µg/mL [22] [%]	inhibition of growth at 100 µg/mL (Trichothecium roseum [23]) [%]	inhibition of growth at 100 µg/mL (Penicillium italicum [24]) [%]	inhibition of growth at 100 µg/mL (Trichoderma viride [25]) [%]	inhibition of growth at 100 µg/mL (Colletotrichum coccodes [26]) [%]	other results
CCCCNC(=O)n1c(NC(=O)OC)nc2ccccc21 [BENOMYL]	–	–	–	–	–	–	–	–	–	–	–	–	–	inhibition of growth at 2.5 µg/mL (Colletotrichum coccodes [1]): 100%; inhibition of growth at 2.5 µg/mL (Aspergillus parasiticus [2]): 100%; inhibition of growth at 2.5 µg/mL (Verticillium dahliae [3]): 100%; inhibition of growth at 2.5 µg/mL (Alternaria alternata [4]): 0%; inhibition of growth at 2.5 µg/mL [5]: 11.1%; inhibition of growth at 2.5 µg/mL (Penicillium italicum [6]): 100%; inhibition of growth at 2.5 µg/mL [7]: 100%; inhibition of growth at 2.5 µg/mL (Geotrichum candidum [8]): 0%; inhibition of growth at 2.5 µg/mL (Trichothecium roseum [9]): 100%; inhibition of growth at 2.5 µg/mL [10]: 100%; inhibition of growth at 2.5 µg/mL (Trichoderma viride [11]): 100%; inhibition of growth at 2.5 µg/mL (Fusarium culmorum [12]): 87%; inhibition of growth at 2.5 µg/mL [13]: 100%
CC(C(=O)C(C)(C)C(=O)N1CCCC1)c1cccc(Oc2ccccc2)c1 (stereo not given)	11.7	34.8	36.9	22.7	16.3	37.9	55.2	inactive	62.2	53.2	17.8	38.7	55.7	–
CCCCCCCC(=O)CC(=O)N1CCCC1=O	0	35.5	27.6	49.8	8.2	21.3	30.2	inactive	34.5	0	26.4	22	48.3	–
CCCCCCCC(=C1C(=O)OC(C)(C)OC1=O)N1CC=CC1	23.9	26	28	13.9	39.7	39.3	21.1	–	29.9	38.6	29.9	54	18.8	mortality at 10 µg/cm2 (Oncopeltus fasciatus [27]): 40%
CC(C(=O)C(C)c1cccc(Oc2ccccc2)c1)C(=O)N1CCCC1 (stereo not given)	12.3	23.1	17.4	19	23.5	27.9	39.5	inactive	41.4	46.6	22.2	30.7	37.6	–
